Measured values taken from the RNAGym collection of RNA variant scans (doi:10.1126/science.aae0568).
Variants at the floor of the assay were thinned out.

B1: tRNA (parent)
chain: GUUCCGUUGGCGUAAUGGUAACGCGUCUCCCUCCUAAGGAGAAGACUGCGGGUUCGAGUCCCGUACGGAACG

Variants of: B1
Test: yeast fitness relative to wild type (ratio to wild type); higher = fitter; tRNA-Arg(CCU), competitive growth, 37 C, YPD
In short: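 Amplicons of the tRNA-Arg(CCU) gene were sequenced, 100-nucleotide paired-end, from the start population and from each end population of a pooled yeast competition. The competition, in six parallel replicates, lasted 24 hours in YPD at 37°C. Fitness relative to wild type was calculated from changes in genotype frequencies. Genotypes had to have ≥ 100 starting reads, and estimates < 0.5 were set to 0.5.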

| Variant | yeast fitness |
| --- | --- |
| A37G G38C G52A C61U | 0.653 |
| G38C U59C | 0.711 |
| A37C G38C | 0.502 |
| A36G C66G | 0.689 |
| A37U C61G | 0.529 |
| A36C C49U C55U C60U | ≤ 0.5 |
| A36U C66U | 0.686 |
| U35G G38A G52C | 0.678 |
| A36G C49G A70G | 0.53 |
| G38C A40U U54C | ≤ 0.5 |
| A37C A70G | 0.769 |
| A36U A40G | 0.549 |
| A36C C49A U64C | 0.767 |
| A37C U47G U53A | 0.535 |
| A36C C46U U53A | 0.639 |
| C34G G67A | 0.596 |
| A36C A37G C49A | 0.541 |
| U35C G58C | 0.883 |
| A36U G48C | 0.648 |
| A36C A57C A70G | 0.552 |
| A37U C55U C61G A65U | ≤ 0.5 |
| U35C C55A | ≤ 0.5 |
| A37G G58C A69C | 0.623 |
| G38C G41C A42G A65G | 0.503 |

| Variant | yeast fitness |
| --- | --- |
| U35C A37C G68C A70C | 0.913 |
| C34U C61G | ≤ 0.5 |
| C34U C61U | 1 |
| U35C C55A C60U A69U | ≤ 0.5 |
| A37C C60G | 0.562 |
| A37G C66U A69U | 0.674 |
| G38C C62U A65G | 0.502 |
| A37C C46U A69U | 0.7 |
| C34U C46A C55G | 0.672 |
| U35C A45U C49A C66U | ≤ 0.5 |
| A36U G58A | 0.624 |
| G38A G56A | 1.02 |
| A36C U47A G48C | ≤ 0.5 |
| C34U G38C U54C | ≤ 0.5 |
| A37G G44A A70C | 0.859 |
| A36C G48A A57U | ≤ 0.5 |
| U35A A42C C46U | 0.521 |
| U35A C49G C66G | ≤ 0.5 |
| A36G U64G C66A | ≤ 0.5 |
| A36C A37C U53G | ≤ 0.5 |
| C34U G38C | 0.605 |
| A36C A65U | 0.667 |
| A36C A65G | 0.598 |
| U35C A70C | 0.927 |

| Variant | yeast fitness |
| --- | --- |
| U35C A45C C49G A57U G63A | ≤ 0.5 |
| C34G U54A U59C A65G A70G | 0.84 |
| A36U U54A U64C A69U | ≤ 0.5 |
| C34U A43G C61A | ≤ 0.5 |
| C34U A57C A69C | 0.738 |
| U35C U54C | 0.696 |
| A37G G52A C55G | 0.516 |
| U35C A45C C49G G56A A57U G63A | ≤ 0.5 |
| C34U A42G A65C | 0.57 |
| A36C A45C | 0.763 |
| G38A U54C A65U | 0.581 |
| A37G G44C A45C G50A C55G C66A | ≤ 0.5 |
| A37G C62U | 0.864 |
| A36U A65C | 0.596 |
| A36U A65U | 0.597 |
| G38C G56U | 0.633 |
| G38C C46A C62G C66U | ≤ 0.5 |
| A37U U54A | ≤ 0.5 |
| A36G G56A G58C | 0.694 |
| A36C C49U C55U | 0.643 |
| A37G G67A | 0.819 |
| G38C A43G C62G | ≤ 0.5 |
| G38C A57G | 0.617 |
| C34G U47A G67A | ≤ 0.5 |

| Variant | yeast fitness |
| --- | --- |
| A37U G58A | 0.767 |
| U35C A37C G39A | ≤ 0.5 |
| A36G C55G | 0.623 |
| G38C A40C G51C C62U A69U | ≤ 0.5 |
| A37G U59A | 0.663 |
| A36G G68C A70G | ≤ 0.5 |
| A36G U53C | 0.724 |
| G38C C60U C66G | ≤ 0.5 |
| A37U A57C U64G | ≤ 0.5 |
| U35C A45C | 0.862 |
| C34U A40C C62U A65U | ≤ 0.5 |
| A37C C46U U59A | ≤ 0.5 |
| A36C G67A | 0.607 |
| A36C G39C A65C A69C | ≤ 0.5 |
| A37U A40C G51A | 0.687 |
| A36C U47A G48C A57C A65U | ≤ 0.5 |
| C34U G58C A69U | ≤ 0.5 |
| A36G A37U A69C | 0.663 |
| C34U A36C U53C G67A | ≤ 0.5 |
| A36C A37C G51C | ≤ 0.5 |
| A36G A42C U47C | 0.687 |
| A37U G63A | 0.642 |
| C34G G50A | 0.644 |
| G38C C61G C66U A69U | ≤ 0.5 |

| Variant | yeast fitness |
| --- | --- |
| G38U A65G | 0.802 |
| U35C C46U G51C G63A | 0.619 |
| A36U A45U C46A G68A | ≤ 0.5 |
| A36U G38C A43G G68C | ≤ 0.5 |
| G38A U47C | 0.837 |
| C34U A45U C62A | ≤ 0.5 |
| A36G G51A | 0.744 |
| U35C G51A | 0.731 |
| A37G A42U A65C A69C | ≤ 0.5 |
| A37U G67A | 0.724 |
| C34U A36G C55G A57U G67A | 0.568 |
| A36C C61G | 0.609 |
| U35G A42G U47A | ≤ 0.5 |
| C34U C55U | 0.569 |
| C34U C55A | 0.623 |
| A36C A42G | 0.633 |
| C34U U47C C55A A70U | 0.562 |
| U35C A37C C62U A65C | ≤ 0.5 |
| C34U C66G | 0.56 |
| A36U A45U U53A | 0.554 |
| A37C A42U C49A | ≤ 0.5 |
| A37U G44A A65U | ≤ 0.5 |
| A36G C49U C61A | ≤ 0.5 |
| C34G G50C C62A | ≤ 0.5 |

| Variant | yeast fitness |
| --- | --- |
| C34U G48A | 0.798 |
| A36U C60U | 0.566 |
| A36C U53C G56U | 0.603 |
| A36G C49U | 1.02 |
| A37G G51C | 0.601 |
| A37G G63C A65U | ≤ 0.5 |
| U35A A40U | 0.718 |
| A36C C55U G68C | ≤ 0.5 |
| C34U A40G C46A | 0.579 |
| A37C A40U G51A | 0.538 |
| U35G G48C C66U | ≤ 0.5 |
| A37U C66A | 0.528 |
| C34U A40C A42C G48A C61G G67C G68A | ≤ 0.5 |
| A37U C49A A65U | ≤ 0.5 |
| G38A U54A | 0.628 |
| A36C C55U C60G | 0.781 |
| A36G G38C U59A | ≤ 0.5 |
| A36U G48A G50U A57U | ≤ 0.5 |
| U35C A45C C49G | 0.562 |
| G38C G50C | 0.562 |
| A37C C46G A70C | 0.632 |
| A37G U47A C55A G58C | ≤ 0.5 |
| A36C A43C C61G A70G | ≤ 0.5 |
| A36U C55G U64G | ≤ 0.5 |

| Variant | yeast fitness |
| --- | --- |
| U35A G51C U54C A57U | ≤ 0.5 |
| A37U G38A | 0.631 |
| A36U C49U C62G | ≤ 0.5 |
| U35G A40G U54G | ≤ 0.5 |
| C34G G38C C66A A70U | ≤ 0.5 |
| C34U A45U | 0.686 |
| A37C A65U | 0.866 |
| C34G G44C | 0.652 |
| A37C A40G U47C | ≤ 0.5 |
| A36U C55U | 0.658 |
| G38C A43G C60U C62U A70C | ≤ 0.5 |
| A36C A40G G58C C60A | 0.537 |
| A37G A70C | 0.76 |
| C34U G63A | 0.624 |
| U35C G48C | 0.973 |
| C34U G41A C55A | ≤ 0.5 |
| A37C C60G C62G | ≤ 0.5 |
| G38A A43C A65C | ≤ 0.5 |
| G38A A42C U54C C62G A65C C66A | ≤ 0.5 |
| A36C C62G | 0.575 |
| G38C U64A G68A | ≤ 0.5 |
| G38C G48C | 0.722 |
| A37U A65C C66G | ≤ 0.5 |
